Laboratory results taken from ChEMBL document CHEMBL3259690, “Synthesis, structure-activity relationships, and biological studies of chromenochalcones as potential antileishmanial agents” (J Med Chem, 2014).
The source made the active and inactive calls. The calls are words filed in the database; no cut-off is given here.

Experiments:
Leishmania donovani [1] = assay: Antileishmanial activity against intracellular amastigote form of Leishmania donovani MHOM/IN/80/Dd8 expressing luciferase gene infected in mouse J774A1 cells after 72 hrs by luminescence analysis; format: functional, organism-based; conditions: MHOM/IN/80/Dd8, J774.A1, 72 h
How it was run: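 J774A.1 macrophages (4 × 10⁴/mL, RPMI-1640 + 10% HIFBS, 37 °C, 5% CO₂), after 24 h infected with stationary-phase luciferase promastigotes (4 × 10⁵/mL). Free parasites washed off after 24 h. Compound added at up to 7 dilutions from 40 μM for 72 h. Luminescence read after Steady Glo in PBS. IC₅₀ from four-parameter Hill fit; at least duplicate measurements.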

Leishmania donovani [2] = assay: Antileishmanial activity against extracellular promastigote form of Leishmania donovani MHOM/IN/80/Dd8 expressing firefly luciferase gene assessed as inhibition of parasitic multiplication at 25 uM after 96 hrs by luminescence analysis; format: functional; conditions: for inhibition at 25 µM: MHOM/IN/80/Dd8, 96 h
How it was run: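 Late-log luciferase-expressing Dd8 promastigotes, 5 × 10⁵/mL in complete M-199, incubated with compound at 24 °C for 96 h. Aliquot mixed with Steady Glo and luminescence read as RLU. Inhibition of multiplication taken from luciferase signal of treated versus untreated parasites.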

Leishmania donovani [3] = assay: Antileishmanial activity against Leishmania donovani MHOM/IN/80/Dd8 amastigotes infected in syrian golden hamster assessed as decrease in parasite count in spleen at 50 mg/kg/day, po for 5 days measured on day 7 after last dose administration by giemsa staining; format: functional; conditions: MHOM/IN/80/Dd8, Spleen
How it was run: (§1)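 Golden hamsters of either sex infected intracardially with 1 × 10⁷ L. donovani Dd8 amastigotes. After 15−20 days, pretreatment spleen biopsy; animals with +1 grade infection (5−10 amastigotes/100 spleen cell nuclei) used, 5−6 per compound. Aqueous suspensions dosed IP or PO for 5−10 consecutive days starting 2 days after biopsy. Splenic biopsies on day 7 and 28 after last dose, Giemsa counts; PI = 100 − [(ANAT×100)/(INAT×TIUC)].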

[4] = Selectivity index, ratio of CC50 for African green monkey Vero cells to IC50 for Leishmania donovani MHOM/IN/80/Dd8 intracellular amastigote form expressing luciferase gene infected in mouse J774A1 cells; format: functional, J774.A1
How it was run: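 Ratio of CC₅₀ in Vero cells (72 h MTT) to IC₅₀ against luciferase-expressing amastigotes in J774A.1 macrophages (72 h luminescence).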

Leishmania donovani [5] = assay: Antileishmanial activity against Leishmania donovani MHOM/IN/80/Dd8 amastigotes infected in syrian golden hamster assessed as decrease in parasite count in spleen at 50 mg/kg/day, po for 5 days measured on day 28 after last dose administration by giemsa staining; format: functional; conditions: MHOM/IN/80/Dd8, Spleen; how it was run: as §1
[6] = Cytotoxicity against African green monkey Vero cells after 72 hrs by MTT assay; format: cell-based; conditions: chlorocebus sabaeus
How it was run: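 Vero cells at 1 × 10⁵/mL exposed to seven concentrations from 400 μM at 37 °C, 5% CO₂, for 72 h. MTT (5 mg/mL) added for 2 h at 37 °C, formazan dissolved in DMSO, absorbance read at 544 nm. CC₅₀ estimated by the Huber and Koella method; at least duplicate measurements.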

Leishmania donovani [7] = assay: Antileishmanial activity against Leishmania donovani MHOM/IN/80/Dd8 amastigotes infected in syrian golden hamster assessed as decrease in parasite count in spleen at 40 mg/kg/day, ip for 5 days measured on day 28 after last dose administration by giemsa staining; format: functional, organism-based; how it was run: as §1
Leishmania donovani [8] = assay: Antileishmanial activity against Leishmania donovani MHOM/IN/80/Dd8 amastigotes infected in syrian golden hamster assessed as decrease in parasite count in spleen at 40 mg/kg/day, ip for 5 days measured on day 7 after last dose administration by giemsa staining; format: functional, organism-based; how it was run: as §1
Leishmania donovani [9] = assay: Antileishmanial activity against Leishmania donovani MHOM/IN/80/Dd8 amastigotes infected in syrian golden hamster assessed as decrease in parasite count in spleen at 30 mg/kg/day, po for 5 days measured on day 7 after last dose administration by giemsa staining; format: functional; conditions: MHOM/IN/80/Dd8, Spleen; how it was run: as §1
Leishmania donovani [10] = assay: Antileishmanial activity against Leishmania donovani MHOM/IN/80/Dd8 amastigotes infected in syrian golden hamster assessed as decrease in parasite count in spleen at 30 mg/kg/day, po for 5 days measured on day 28 after last dose administration by giemsa staining; format: functional; conditions: MHOM/IN/80/Dd8, Spleen; how it was run: as §1
[11] = Cytotoxicity against mouse J774A1 cells infected with Leishmania donovani expressing luciferase gene; format: cell-based; conditions: j774.a1

Compound	IC50 (Leishmania donovani [1]) [µM]	inhibition at 25 µM (Leishmania donovani [2]) [%]	Ratio CC50/IC50 [4]	CC50 at 72 h [6] [µM]	further results
CC(C)=CCCC1(C)C=Cc2c(ccc(C(=O)/C=C/c3ccc4oc(C(=O)c5ccccc5)cc4c3)c2O)O1 (stereo unspecified)	> 20	94.4			
CC(C)=CCCC1(C)C=Cc2c(ccc(/C=C/C(=O)c3ccc(C)c(C)c3)c2O)O1 (stereo unspecified)	> 20	93.2			
CC(C)=CCCC1(C)C=Cc2c(ccc(/C=C/C(=O)c3ccc(C)cc3)c2O)O1 (stereo unspecified)	> 20	92.7			
COc1ccc(C(=O)c2cc3cc(/C=C/C(=O)c4ccc5c(c4O)C=CC(C)(CCC=C(C)C)O5)ccc3o2)cc1 (stereo unspecified)	> 20	92.9			
CC(C)=CCCC1(C)C=Cc2c(ccc(C(=O)/C=C/c3ccc4occc4c3)c2O)O1 (stereo unspecified)	> 20	96.5			
CC(C)=CCCC1(C)C=Cc2c(ccc(C(=O)/C=C/c3ccc(O)c(C=O)c3)c2O)O1 (stereo unspecified)	> 20	94.6			
sodium stibogluconate					inhibition (Leishmania donovani [7]): 72.5%; inhibition (Leishmania donovani [8]): 89.5%; inhibition (Leishmania donovani [2]): inactive
CCCCCCCCCCCCCCCCOP(=O)([O-])OCC[N+](C)(C)C [MILTEFOSINE]		100			inhibition in vivo at 30 mg/kg/day (Leishmania donovani [9]): 98.5%; inhibition in vivo at 30 mg/kg/day (Leishmania donovani [10]): 83.2%
COc1ccc(/C=C/C(=O)c2ccc3c(c2O)CCC(C)(CCCC(C)C)O3)cc1 (stereo unspecified)	> 20	62.3			
CC(C)=CCCC1(C)C=Cc2c(ccc(C(=O)/C=C/c3cc4cc(C)ccc4nc3Cl)c2O)O1 (stereo unspecified)		100			Activity [11]: Toxic

Now from value to compound, other results behind:

IC50 (Leishmania donovani [1]) [µM]	Compound	inhibition at 25 µM (Leishmania donovani [2]) [%]	Ratio CC50/IC50 [4]	CC50 at 72 h [6] [µM]	further results
1.7	CC(C)=CCCC1(C)C=Cc2c(ccc(C(=O)/C=C/c3cccnc3)c2OCCN2CCCCC2)O1 (stereo unspecified)	99.8	38.3	65.2	inhibition in vivo at 50 mg/kg/day (Leishmania donovani [3]): 73.2%; inhibition in vivo at 50 mg/kg/day (Leishmania donovani [5]): 50%
10.7	CC(C)=CCCC1(C)C=Cc2c(ccc(C(=O)/C=C/c3cc(C=O)ccc3O)c2O)O1 (stereo unspecified)	91.2	5.5	59.4	
16.5	CC(C)=CCCC1(C)C=Cc2c(ccc(C(=O)/C=C/c3ccc(O)cc3)c2O)O1 (stereo unspecified) [LESPEOL]	97.5	11.5	190	
6.3	CC(C)=CCCC1(C)C=Cc2c(ccc(C(=O)/C=C/c3ccc(OCCN4CCCCC4)cc3)c2OCCN2CCCCC2)O1 (stereo unspecified)	99.9	31.9		
6.4	CC(=O)N1N=C(c2ccc3c(c2O)C=CC(C)(CCC=C(C)C)O3)CC1c1cccnc1 (stereo unspecified)	99.5	13.8	88.5	
5.8	CC(C)=CCCC1(C)C=Cc2c(ccc(C(=O)/C=C/c3cccc(-c4ncc(-c5cccc(O)c5)o4)c3)c2O)O1 (stereo unspecified)	99.5	>68.9	> 400	
11	CC(C)=CCCC1(C)C=Cc2c(ccc(C(=O)CCc3cccnc3)c2O)O1 (stereo unspecified)	98.5	24.1	266	
